# In paper PMC7985749 (CNS Drugs, 2021):
# Legend:
# [1] = Rodent models: therapeutic effect versus hematopoietic impact; format: in vivo; conditions: rodents
# [2] = CSF pharmacokinetics substudy; format: in vivo, human; conditions: for Kp at 2 h / Kp at 6 h / Kp at 12 h / concentration at 2 h / concentration at 6 h / concentration at 12 h: male, human, oral; for Kp at 2 h / Kp at 6 h / Kp at 12 h: CSF / unbound plasma
# Procedure, shortened: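 Open-label cohorts of healthy volunteers got a single oral dose of 2 or 4 mg. CSF and plasma were sampled predose and at preset timepoints, n = 3 subjects per timepoint. Levels were measured by GLP-validated LC-MS/MS: ethyl acetate liquid–liquid extraction, C18 column, positive ESI, deuterated internal standard. LLOQ was 50 pg/mL (CSF) and 10 pg/mL (plasma). Unbound plasma concentration was total corrected by an in vitro dialysis fraction unbound.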
# [3] = 28-day GLP toxicology study in rats; conditions: rat, in vivo, oral
# [4] = Adverse events / TEAEs, SAD cohort; format: in vivo, human
# platelet levels = experiment: Platelet levels; format: in vivo, human
# Procedure, shortened: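 Young volunteers took the test compound or placebo orally once daily for 5 days, 0.2–4 mg/day; older adults took 2.5 mg/day. Platelets were counted in hematology safety blood samples at preset timepoints through 264 h and at follow-up, as % change from baseline. The MID limit included >50% platelet drop or grade ≥1 thrombocytopenia in >50% of active, not placebo, subjects. EC50 and EC80 came from a nonlinear exposure–response fit.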
# [5] = Plasma pharmacokinetics, multiple ascending dose; format: in vivo, human; conditions: for Tmax / AUC(0-t) / Cmax / half-life: human, plasma, oral; for AUC(0-t) / Cmax / half-life: mean (CV %); for half-life: t½, 5 days
# [6] = Adverse events / TEAEs, older adult; format: in vivo, human
# KDM1A = KDM1A (Homo sapiens, UniProt O60341); experiment: Chemoprobe-based KDM1A target engagement in PBMCs; format: in vivo
# [7] = Safety and tolerability, all study stages; format: in vivo, human
# [8] = Neuropsychological assessments; format: in vivo, human; conditions: SAD, MAD, or CSF cohorts
# Procedure, shortened: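 Tests were VAS, LSEQ, WCST and Sternberg, run within the neurological evaluation. The trial was single-centre, randomized, double-blind and placebo-controlled in healthy volunteers. Dosing was oral: single doses of 0.2–4 mg (young males), 5 daily doses of 0.2–4 mg/day (young males and females), or 2.5 mg/day for 5 days (older adults). Assessments followed the scheduled timepoints.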
# [9] = Elderly cohort, active treatment, 5 days, n = 3
smiles,measurement,setting,value
Nc1nnc(CN[C@@H]2C[C@H]2c2ccc(OCc3ccccc3)cc2)o1 [vafidemstat],Window between the therapeutic effect and hematopoietic impact,[1],30 fold
same,Blood–brain barrier crossing,"[2]; CSF cohort, quantifiable CSF concentrations from 2 h post-dose",shown to cross the human blood–brain barrier
same,Kp at 2 h,[2]; 2 mg,0.78
same,Kp at 6 h,[2]; 2 mg,0.74
same,Kp at 12 h,[2]; 2 mg,0.92
same,Kp at 2 h,[2]; 4 mg,0.69
same,Kp at 6 h,[2]; 4 mg,0.83
same,Kp at 12 h,[2]; 4 mg,0.91
same,concentration at 2 h,"[2]; CSF, 2 mg",0.239 ng/mL
same,concentration at 6 h,"[2]; CSF, 2 mg",0.181 ng/mL
same,concentration at 12 h,"[2]; CSF, 2 mg",0.17 ng/mL
same,concentration at 2 h,"[2]; CSF, 4 mg",0.387 ng/mL
same,concentration at 6 h,"[2]; CSF, 4 mg",0.734 ng/mL
same,concentration at 12 h,"[2]; CSF, 4 mg",0.55 ng/mL
same,concentration at 2 h,"[2]; plasma (unbound), 2 mg",0.316 ng/mL
same,concentration at 6 h,"[2]; plasma (unbound), 2 mg",0.248 ng/mL
same,concentration at 12 h,"[2]; plasma (unbound), 2 mg",0.186 ng/mL
same,concentration at 2 h,"[2]; plasma (unbound), 4 mg",0.59 ng/mL
same,concentration at 6 h,"[2]; plasma (unbound), 4 mg",0.871 ng/mL
same,concentration at 12 h,"[2]; plasma (unbound), 4 mg",0.609 ng/mL
same,NOAEL at 28 days,[3],0.2 mg/kg
same,Number of treatment-related AEs,"[4]; SAD stage, subjects receiving vafidemstat",12
same,Number of TEAEs (% of total TEAEs): Headache,"[4]; SAD, 0.2 mg, n = 6",1 (7.7) n (%)
same,Number of TEAEs (% of total TEAEs): Total,"[4]; SAD, 0.2 mg, n = 6",1 (7.7) n (%)
same,Number of TEAEs (% of total TEAEs): Euphoric mood,"[4]; SAD, 0.6 mg, n = 6",1 (7.7) n (%)
same,Number of TEAEs (% of total TEAEs): Feeling hot,"[4]; SAD, 0.6 mg, n = 6",1 (7.7) n (%)
same,Number of TEAEs (% of total TEAEs): Headache,"[4]; SAD, 0.6 mg, n = 6",1 (7.7) n (%)
same,Number of TEAEs (% of total TEAEs): Total,"[4]; SAD, 0.6 mg, n = 6",3 (23.1) n (%)
same,Number of TEAEs (% of total TEAEs): Musculoskeletal stiffness,"[4]; SAD, 1.5 mg, n = 6",1 (7.7) n (%)
same,Number of TEAEs (% of total TEAEs): Paresthesia,"[4]; SAD, 1.5 mg, n = 6",1 (7.7) n (%)
same,Number of TEAEs (% of total TEAEs): Total,"[4]; SAD, 1.5 mg, n = 6",2 (15.4) n (%)
same,Number of TEAEs (% of total TEAEs): Abdominal discomfort,"[4]; SAD, 2.5 mg, n = 6",1 (7.7) n (%)
same,Number of TEAEs (% of total TEAEs): Asthenia,"[4]; SAD, 2.5 mg, n = 6",1 (7.7) n (%)
same,Number of TEAEs (% of total TEAEs): Dry mouth,"[4]; SAD, 2.5 mg, n = 6",1 (7.7) n (%)
same,Number of TEAEs (% of total TEAEs): Total,"[4]; SAD, 2.5 mg, n = 6",3 (23.1) n (%)
same,Number of TEAEs (% of total TEAEs): Blunted affect,"[4]; SAD, 4.0 mg, n = 6",1 (7.7) n (%)
same,Number of TEAEs (% of total TEAEs): Euphoric mood,"[4]; SAD, 4.0 mg, n = 6",1 (7.7) n (%)
same,Number of TEAEs (% of total TEAEs): Headache,"[4]; SAD, 4.0 mg, n = 6",1 (7.7) n (%)
same,Number of TEAEs (% of total TEAEs): Total,"[4]; SAD, 4.0 mg, n = 6",3 (23.1) n (%)
same,Maximum tolerated dose,"platelet levels; MAD, 5 days",2.5 mg/day
same,Minimum intolerable dose (MID) as defined per protocol,"platelet levels; MAD, 5 days",4 mg/day
same,Platelet levels,platelet levels; any SAD dose level or up to MAD dose III (1.0 mg/day),no variations
same,Platelet level drops from baseline versus exposure,"platelet levels; at Cmax,ss of ~ 100 ng/mL and AUCss of ~ 1000 ng·h/mL",~ 50%
same,"Pharmacokinetic profiles, young versus older adult populations",[5]; 2.5 mg/day,did not differ significantly
same,Tmax,"[5]; both, 0.2 mg/day",5.1 h
same,AUC(0-t),"[5]; both, 0.2 mg/day, AUC0–t (D1), MAD 0.2 mg/day, day 1, young",18.7 ng·h/mL
same,AUC(0-t),"[5]; both, 0.2 mg/day, AUC0–t,ss (D5), MAD 0.2 mg/day, day 5, young",37.7 ng·h/mL
same,Cmax,"[5]; both, 0.2 mg/day, Cmax (D1), MAD 0.2 mg/day, day 1, young",1.28 ng/mL
same,Cmax,"[5]; both, 0.2 mg/day, Cmax,ss (D5), MAD 0.2 mg/day, day 5, young",2.32 ng/mL
same,half-life,"[5]; both, 0.2 mg/day, MAD 0.2 mg/day, young",22 h
same,Tmax,"[5]; both, 0.6 mg/day",2.25 h
same,AUC(0-t),"[5]; both, 0.6 mg/day, AUC0–t (D1), MAD 0.6 mg/day, day 1, young",50.6 ng·h/mL
same,AUC(0-t),"[5]; both, 0.6 mg/day, AUC0–t,ss (D5), MAD 0.6 mg/day, day 5, young",114 ng·h/mL
same,Cmax,"[5]; both, 0.6 mg/day, Cmax (D1), MAD 0.6 mg/day, day 1, young",3.69 ng/mL
same,Cmax,"[5]; both, 0.6 mg/day, Cmax,ss (D5), MAD 0.6 mg/day, day 5, young",7.65 ng/mL
same,half-life,"[5]; both, 0.6 mg/day, MAD 0.6 mg/day, young",22 h
same,Tmax,"[5]; both, 1 mg/day",1.83 h
same,Tmax,"[5]; both, 1.5 mg/day",1.17 h
same,AUC(0-t),"[5]; both, 1.5 mg/day, AUC0–t (D1), MAD 1.5 mg/day, day 1, young",138 ng·h/mL
same,AUC(0-t),"[5]; both, 1.5 mg/day, AUC0–t,ss (D5), MAD 1.5 mg/day, day 5, young",299 ng·h/mL
same,Cmax,"[5]; both, 1.5 mg/day, Cmax (D1), MAD 1.5 mg/day, day 1, young",11.3 ng/mL
same,Cmax,"[5]; both, 1.5 mg/day, Cmax,ss (D5), MAD 1.5 mg/day, day 5, young",23.6 ng/mL
same,half-life,"[5]; both, 1.5 mg/day, MAD 1.5 mg/day, young",22 h
same,Tmax,"[5]; both, 2.5 mg/day",2.17 h
same,AUC(0-t),"[5]; both, 2.5 mg/day, AUC0–t (D1), MAD 2.5 mg/day, day 1, young",292 ng·h/mL
same,AUC(0-t),"[5]; both, 2.5 mg/day, AUC0–t,ss (D5), MAD 2.5 mg/day, day 5, young",634 ng·h/mL
same,AUC(0-t),"[5]; both, 2.5 mg/day, AUC0–t,ss (D5), MAD older adult 2.5 mg/day, day 5",442 ng·h/mL
same,Cmax,"[5]; both, 2.5 mg/day, Cmax (D1), MAD 2.5 mg/day, day 1, young",26.6 ng/mL
same,Cmax,"[5]; both, 2.5 mg/day, Cmax,ss (D5), MAD 2.5 mg/day, day 5, young",49.9 ng/mL
same,half-life,"[5]; both, 2.5 mg/day, MAD 2.5 mg/day, young",22 h
same,half-life,"[5]; both, 2.5 mg/day, MAD older adult 2.5 mg/day",23 h
same,Tmax,"[5]; both, 4 mg/day",1.33 h
same,AUC(0-t),"[5]; both, 4 mg/day, AUC0–t (D1), MAD 4.0 mg/day, day 1, young",564 ng·h/mL
same,AUC(0-t),"[5]; both, 4 mg/day, AUC0–t,ss (D5), MAD 4.0 mg/day, day 5, young",994 ng·h/mL
same,Cmax,"[5]; both, 4 mg/day, Cmax (D1), MAD 4.0 mg/day, day 1, young",56 ng/mL
same,Cmax,"[5]; both, 4 mg/day, Cmax,ss (D5), MAD 4.0 mg/day, day 5, young",110 ng/mL
same,half-life,"[5]; both, 4 mg/day, MAD 4.0 mg/day, young",20 h
same,Tmax,[5]; 2.5 mg/day,2.33 h
same,AUC(0-t),"[5]; 2.5 mg/day, AUC0–t (D1), MAD older adult 2.5 mg/day, day 1",258 ng·h/mL
same,Cmax,"[5]; 2.5 mg/day, Cmax (D1), MAD older adult 2.5 mg/day, day 1",24.3 ng/mL
same,Cmax,"[5]; 2.5 mg/day, Cmax,ss (D5), MAD older adult 2.5 mg/day, day 5",41 ng/mL
same,Number of TEAEs (% of total TEAEs): Asthenia,[6]; [9],1 (4.8) n (%)
same,Number of TEAEs (% of total TEAEs): Blunted effect,[6]; [9],1 (4.8) n (%)
same,Number of TEAEs (% of total TEAEs): Feeling cold,[6]; [9],1 (4.8) n (%)
same,Number of TEAEs (% of total TEAEs): Gait disturbance,[6]; [9],1 (4.8) n (%)
same,Number of TEAEs (% of total TEAEs): Headache,[6]; [9],3 (14.3) n (%)
same,Number of TEAEs (% of total TEAEs): Musculoskeletal stiffness,[6]; [9],1 (4.8) n (%)
same,Number of TEAEs (% of total TEAEs): Palpitations,[6]; [9],1 (4.8) n (%)
same,Number of TEAEs (% of total TEAEs): Total,[6]; [9],10 (47.6) n (%)
same,Number of TEAEs (% of total TEAEs): Vertigo,[6]; [9],1 (4.8) n (%)
same,Number of treatment-related TEAEs,"[6]; MAD stage in older adult volunteers, with vafidemstat",10
same,Maximum KDM1A TE values,"KDM1A; MAD, at 108 h after first dose (12 h after last dose), PBMCs",up to 90%
same,KDM1A binding in PBMCs,KDM1A; SAD and MAD,dose-dependent manner
same,Maximum KDM1A TE,"KDM1A; SAD cohorts, 4 mg, at 12 h, PBMCs",around 80%
same,KDM1A TE peak versus plasma exposure,"KDM1A; at Cmax,ss of ~ 30 ng/mL and AUCss of ~ 500 ng·h/mL",~ 90%
same,KDM1A TE,"KDM1A; older adult population, evaluable sample from a single individual",85.6%
same,Serious adverse events (SAEs),[7]; during the study,No SAEs
same,"Changes over time in hematological, biochemical, urinalysis parameters, vital signs, ECG values",[7]; planned SAD or MAD (including older adult) cohorts,No significant changes
same,Number of AEs reported by subjects receiving vafidemstat,"[7]; three study stages (SAD, MAD, older adult), 120 AEs in total",90
same,Number of TEAEs possibly or probably related to the study drug,"[7]; volunteers treated with vafidemstat, three study stages, 108 TEAEs in total",79
same,Sleeping or awakening patterns (LSEQ),[8],did not disrupt sleeping or awakening patterns
same,Somnolence and potential for abuse (VAS),[8],did not provoke somnolence or reveal a potential for abuse
same,WCST or Sternberg test,[8]; any dose level or parameter,No significant differences
